Active and inactive are the calls of the source. The calls are words filed in the database; no cut-off is given here.
Key:
[1] = tested on: Spodoptera littoralis; assay: Antifeedant activity against fifth instar Spodoptera littoralis L6 larvae assessed as food consumption at 20 ug/insect, po relative to control; type: functional
Method in brief: (§1)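 Larval consumption and biomass gain were expressed as % of control. Significance versus control was tested at p < 0.05 with LSD. A second ANCOVA was run on biomass gain with food consumption as covariate to detect postingestive effects.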

[2] = tested on: Spodoptera littoralis; assay: Antifeedant activity against fifth instar Spodoptera littoralis L6 larvae; type: functional, organism-based
Method in brief: (§2)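 Choice feeding bioassay using adult beetles, newly emerged fifth-instar larvae or apterous adult aphids. Percent feeding inhibition (FI) and percent settling inhibition (SI) were calculated as previously described. Compounds giving FR/SI > 50% were taken into a dose-response test, with EC50 (dose giving 50% feeding reduction) obtained by linear regression of %FR or %SI on log dose.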

[3] = tested on: Leptinotarsa decemlineata; assay: Antifeedant activity against Leptinotarsa decemlineata adults at 50 ug/cm'2 by no-choice test; type: functional
[4] = tested on: Spodoptera littoralis; assay: Antifeedant activity against fifth instar Spodoptera littoralis L6 larvae assessed as weight gain at 20 ug/insect, po relative to control; type: functional; method in brief: as §1
[5] = tested on: Leptinotarsa decemlineata; assay: Antifeedant activity against Leptinotarsa decemlineata adults by choice test; type: functional, organism-based; method in brief: as §2
[6] = tested on: Leptinotarsa decemlineata; assay: Antifeedant activity against Leptinotarsa decemlineata adults at 50 ug/cm'2 by choice test; type: functional; method in brief: as §2
[7] = tested on: Spodoptera littoralis; assay: Antifeedant activity against fifth instar Spodoptera littoralis L6 larvae at 50 ug/cm'2; type: functional; method in brief: as §2
[8] = tested on: Myzus persicae; assay: Antifeedant activity against Myzus persicae apterous adults; type: functional, organism-based; method in brief: as §2
[9] = tested on: Leptinotarsa decemlineata; assay: Insecticidal activity against Leptinotarsa decemlineata adults assessed as mortality at 10 ug/insect dosed in to hemolymph injection after 72 hrs; type: functional
Method in brief: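 Adult Colorado potato beetles, 20 per compound, each injected into the hemolymph with 10 µg of compound dissolved in DMSO. Mortality was scored for up to 3 days after injection. Percent mortality was analysed with contingency tables and corrected by Abbott's formula.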

[10] = tested on: Leptinotarsa decemlineata; assay: Antifeedant activity against Leptinotarsa decemlineata adults by no-choice test; type: functional, organism-based
[11] = tested on: Fusarium verticillioides; assay: Antifungal activity against Fusarium moniliforme assessed as inhibition of mycelial growth at 0.5 mg/mL; type: functional; settings: read-out: GI
Method in brief: (§3)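 Single-dose test at 0.5 mg/mL against the plant pathogens; activity estimated as percent mycelial growth inhibition.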

[12] = tested on: Spodoptera littoralis; assay: Antifeedant activity against fifth instar Spodoptera littoralis L6 larvae at 100 ug/cm'2; type: functional; method in brief: as §2
[13] = tested on: Aspergillus niger; assay: Antifungal activity against Aspergillus niger assessed as inhibition of mycelial growth at 0.5 mg/mL; type: functional; settings: read-out: GI; method in brief: as §3

Row | Structure (SMILES) | Activity [1] | EC50 [2] | Activity [3] | Activity [4] | EC50 [5] | Activity [6] | Activity [7] | Activity [8] | Activity [9] | EC50 [10] | inhibition of growth at 500 µg/mL [11] | Activity [12] | inhibition of growth at 500 µg/mL [13]
1 | COC(=O)c1ccc(OC)c(C[C@@H]2C(C)(C)C(=O)C=C[C@@]2(C)O)c1 | 75.9% | 17.4 ug.cm'-2 | 81.82% | 66.1% | 50 ug.cm'-2 | 55.4% | 71.8% | inactive | 0% | 24.19 ug.cm'-2 |  |  | 
2 | COC(=O)c1ccc2c(c1)C[C@@]1(O2)[C@@H](C)CC[C@@H](O)C1(C)C [FILIFOLINOL] | 120.2% | > 100 ug.cm'-2 | 42.4% | 120.9% | > 50 ug.cm'-2 | 16.82% |  | inactive | 20% | > 50 ug.cm'-2 | 61% | 34.6% | 36%
3 | COc1ccc(C(=O)O)cc1C[C@@H]1C(C)(C)C(=O)C=C[C@@]1(C)O (relative stereo) | 113.1% | > 100 ug.cm'-2 | 56.1% | 126.2% | > 50 ug.cm'-2 | 37% | 0% | inactive | 0% | 50 ug.cm'-2 |  |  | 
4 | C[C@@H]1CC[C@@H]2C(C)(C)C[C@]3(C)CC=C[C@]123 [SILPHINENE] |  |  |  |  | 0.27 ug.cm'-2 |  |  |  | 24% | 2.7 ug.cm'-2 |  |  | 

Reference: ChEMBL document CHEMBL1155758, “Heliotropium huascoense resin exudate: chemical constituents and defensive properties” (J Nat Prod, 2001)
